Published values of several laboratories.
Lines come from different studies, so protocols differ.
MMP13: Collagenase 3 (MMP13, Homo sapiens, UniProt P45452)
ADRB3: Beta-3 adrenergic receptor (ADRB3, Homo sapiens, UniProt P13945)

Compound | target | observed | action | method | tested at | inhibition [%]
C#Cc1n[nH]c2c(-c3cn([C@@H](C)c4ccccn4)c(=O)[nH]c3=O)cc(F)cc12 | Serine/threonine-protein kinase Sgk1 (SGK1, Homo sapiens, UniProt O00141) | enzyme activity | inhibitor |  | 0.1 µM | -0.7
COC(=O)NCCc1c(C(O)c2ccccc2)[nH]c2ccc(OC)cc12 (centres unmarked) | Calmodulin-1 (CALM1, Homo sapiens, UniProt P0DP23) | enzyme activity | inhibitor |  | 50 µM | 40 to 50
Cc1nc(C(C)(C)NC(=O)O[C@@H]2CN3CCC2CC3)cs1 | N-terminal Xaa-Pro-Lys N-methyltransferase 1 (Homo sapiens, UniProt Q9BV86) | enzyme activity | inhibitor | fluorescence | 100 µM | < 50
CN(C)C(=O)COC(=O)Cc1ccc(OC(=O)c2ccc(NC(=N)N)cc2)cc1 | MMP13 | enzyme activity | inhibitor |  | 10 µM | 24
Cn1cc(-c2cc(F)cc(N3CCn4c(cc5c4CCCC5)C3=O)c2CO)cc(Nc2ccc(N3CCN(C4COC4)CC3)cn2)c1=O | Tyrosine-protein kinase Tec (TEC, Homo sapiens, UniProt P42680) | enzyme activity | inhibitor |  | 0.1 µM | -3
c1ccc(C(NCCNC(c2ccccc2)c2ccccc2)c2ccccc2)cc1 | ADRB3 | cell-free assay |  |  | 10 µM | 59
CCOC(=O)c1ccc(OC(=O)CCCCCNC(=N)N)cc1 | MMP13 | enzyme activity | inhibitor |  | 10 µM | 13
CC(C)C[C@H](NC(=O)[C@H](Cc1ccccc1)NC(=O)c1cnccn1)B(O)O | Lysosomal Pro-X carboxypeptidase (PRCP, Homo sapiens, UniProt P42785) | enzyme activity | inhibitor |  | 33 µM | 77.9
CN(CCN1CCC(OC(=O)Nc2ccccc2-c2ccccc2)CC1)C(=O)c1ccc(CN2CCC(C(N)=O)CC2)cc1 | Progesterone receptor (PGR, Homo sapiens, UniProt P06401) | ligand displacement |  | radioligand | 1 µM | 0
C#Cc1n[nH]c2c(-c3cn([C@@H](C)c4ccccc4)c(=O)[nH]c3=O)cc(F)cc12 | Dual specificity protein kinase CLK2 (CLK2, Homo sapiens, UniProt P49760) | enzyme activity | inhibitor |  | 0.1 µM | 3.8
COc1ccc(S(=O)(=O)N2CCCCC2)cc1C | Thyrotropin-releasing hormone receptor (TRHR, Homo sapiens, UniProt P34981) | ligand displacement |  | radioligand | 10 µM | < 30
O=C(Nc1cccnn1)N1CCN([C@@H]2CCOc3cc(C(F)(F)F)ccc32)CC1 | ADRB3 | cell-free assay |  |  | 20 µM | -4
C[C@H](C(=O)N[C@H]1COc2ccccc2[C@@H]1S(C)(=O)=O)c1ccc(F)cc1 | Adenosine receptor A2b (ADORA2B, Homo sapiens, UniProt P29275) | cell-free assay |  |  | 10 µM | 9
COc1cc(Nc2ncc(F)c(Nc3ccc4c(n3)NC(=O)C(C)(C)O4)n2)cc(OC)c1OC | Calcium/calmodulin-dependent protein kinase type II subunit gamma (CAMK2G, Homo sapiens, UniProt Q13555) | binding |  | competition with immobilised ligand | 10 µM | 47
